Results on four compounds are retold here after ChEMBL document CHEMBL1134320, “Structure of protein tyrosine phosphatase 1B in complex with inhibitors bearing two phosphotyrosine mimetics” (J Med Chem, 2001).

Experiment [1] deals with T1, Tyrosine-protein phosphatase non-receptor type 4 (Homo sapiens) (UniProt P29074).
T1 sequence (whole entry): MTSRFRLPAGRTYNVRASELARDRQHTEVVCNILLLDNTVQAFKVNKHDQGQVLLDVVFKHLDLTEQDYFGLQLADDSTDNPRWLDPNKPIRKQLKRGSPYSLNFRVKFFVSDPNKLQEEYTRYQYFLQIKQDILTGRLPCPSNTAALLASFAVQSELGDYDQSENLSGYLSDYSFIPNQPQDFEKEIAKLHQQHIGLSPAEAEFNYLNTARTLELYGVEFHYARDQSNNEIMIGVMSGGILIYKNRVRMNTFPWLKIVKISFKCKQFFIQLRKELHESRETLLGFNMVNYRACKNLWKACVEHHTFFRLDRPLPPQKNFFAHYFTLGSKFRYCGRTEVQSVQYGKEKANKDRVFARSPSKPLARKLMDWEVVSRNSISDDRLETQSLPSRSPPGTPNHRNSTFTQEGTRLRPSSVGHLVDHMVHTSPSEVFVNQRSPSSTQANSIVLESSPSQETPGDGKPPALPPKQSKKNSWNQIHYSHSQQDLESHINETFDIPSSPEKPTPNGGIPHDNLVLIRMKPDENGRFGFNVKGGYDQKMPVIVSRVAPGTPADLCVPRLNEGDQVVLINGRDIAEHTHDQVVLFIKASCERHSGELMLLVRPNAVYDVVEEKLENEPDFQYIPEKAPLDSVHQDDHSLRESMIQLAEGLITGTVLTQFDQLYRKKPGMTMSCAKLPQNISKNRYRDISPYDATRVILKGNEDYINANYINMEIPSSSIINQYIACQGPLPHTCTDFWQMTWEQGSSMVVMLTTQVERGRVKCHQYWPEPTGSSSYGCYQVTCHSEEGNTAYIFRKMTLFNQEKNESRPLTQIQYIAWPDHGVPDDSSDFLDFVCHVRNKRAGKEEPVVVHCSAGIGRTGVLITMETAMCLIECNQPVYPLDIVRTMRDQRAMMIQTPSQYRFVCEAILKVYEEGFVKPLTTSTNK
Nature of the experiment: Inhibitory activity against Protein tyrosine phosphatase PTPmeg-1 at 500 uM. The gist of the method: (§1)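 Percent inhibition was measured at the single inhibitor concentration given in the line, using the FDP fluorogenic substrate at about each enzyme's KM. For CDC25a, flag-tagged protein was made in Sf9 cells (moi 5, 27 °C, 72 h) and purified on anti-flag resin to over 80% purity.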

For experiment [2], the target named is T2, M-phase inducer phosphatase 1 (Homo sapiens) (UniProt P30304).
T2 sequence (whole entry): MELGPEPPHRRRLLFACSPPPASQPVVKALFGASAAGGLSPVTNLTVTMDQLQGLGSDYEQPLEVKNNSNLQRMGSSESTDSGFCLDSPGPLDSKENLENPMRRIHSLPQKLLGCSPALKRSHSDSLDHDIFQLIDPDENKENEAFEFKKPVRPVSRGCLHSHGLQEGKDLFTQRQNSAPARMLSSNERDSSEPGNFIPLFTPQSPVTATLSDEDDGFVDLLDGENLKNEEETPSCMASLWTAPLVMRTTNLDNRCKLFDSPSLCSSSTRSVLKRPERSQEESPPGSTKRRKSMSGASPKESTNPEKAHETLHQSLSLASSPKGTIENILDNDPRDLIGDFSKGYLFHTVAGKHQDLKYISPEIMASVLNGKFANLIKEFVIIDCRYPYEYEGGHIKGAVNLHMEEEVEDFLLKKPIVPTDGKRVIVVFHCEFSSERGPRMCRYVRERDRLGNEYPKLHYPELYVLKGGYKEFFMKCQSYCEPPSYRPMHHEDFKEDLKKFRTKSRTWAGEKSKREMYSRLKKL
Nature of the experiment: Inhibitory activity against Protein tyrosine phosphatase cell division cycle 25A at 250 uM. The gist of the method:
as §1

Experiment [3] addresses T1, Tyrosine-protein phosphatase non-receptor type 4 (Homo sapiens). Nature of the experiment: Inhibitory activity against Protein tyrosine phosphatase PTPmeg-1 at 250 uM. In a few lines:
as §1

Experiment [4] deals with T2, M-phase inducer phosphatase 1 (Homo sapiens). Nature of the experiment: Inhibitory activity against Protein tyrosine phosphatase cell division cycle 25A at 250 uM.
The target of experiment [5] is T1, Tyrosine-protein phosphatase non-receptor type 4 (Homo sapiens). Nature of the experiment: Inhibitory activity against Protein tyrosine phosphatase PTPmeg-1 at 380 uM. The gist of the method: as §1

Usually inhibition stands for the change of the read-out against control, counted positive when it falls. A higher inhibition goes with a response far below the control.

Structures are written as SMILES.

Take `O=P(O)(O)C(F)(F)c1ccc(COc2ccccc2OCc2ccc(C(F)(F)P(=O)(O)O)cc2)cc1`: the inhibition in experiment [1] came out at 30%.

Turning to `O=P(O)(O)C(F)(F)c1ccc(COCCOCc2ccc(C(F)(F)P(=O)(O)O)cc2)cc1`, the inhibition in experiment [2] is 13%; in experiment [3] it was 2%.

For `O=P(O)(O)C(F)(F)c1ccc(CCCCc2ccc(C(F)(F)P(=O)(O)O)cc2)cc1`, the inhibition worked out at 9% in experiment [3] and 16% in experiment [4].

The compound `O=P(O)(O)C(F)(F)c1ccc(COc2cccc(OCc3ccc(C(F)(F)P(=O)(O)O)cc3)c2)cc1` registered an inhibition in experiment [5] of 30%.
